This note sets out measurements from ChEMBL document CHEMBL1155677, “Inhibitory effects on HIV-1 protease of constituents from the wood of Xanthoceras sorbifolia” (J Nat Prod, 2000).

Molecules are shown by their SMILES. Some results are limits rather than exact numbers.

Assay [1] concerns the target Protease (Human immunodeficiency virus 1, UniProt Q9YQ12). Put plainly: Inhibition of HIV1 protease. The method, boiled down:
(§1)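 HIV-1 protease inhibition was measured with a commercial HIV protease assay kit, which supplied both the enzyme and the reagents. Acetyl pepstatin from the same kit served as the positive control. The assay was run and percent inhibition calculated by a previously published procedure. Fractions were tested at 100 µg/mL.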

The target of assay [2] is Protease (Human immunodeficiency virus 1) (UniProt Q9YQ12). Put plainly: Inhibition of HIV1 protease at 100 ug/ml. The method, boiled down: as §1
Chain of Protease (Human immunodeficiency virus 1) (Q9YQ12 as listed by the source): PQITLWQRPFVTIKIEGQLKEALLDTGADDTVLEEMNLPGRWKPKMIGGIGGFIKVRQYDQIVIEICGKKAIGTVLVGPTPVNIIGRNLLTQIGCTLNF

Chain of Protease (Q9YQ12 whole entry): as the sequence (Q9YQ12 as listed by the source) above

Usually IC50 stands for the point on the concentration scale where inhibition reaches its midpoint. By inhibition is commonly meant the change of the read-out against control, counted positive when it falls. `CC(=O)OC[C@@]1(C)C(=O)CC[C@@]2(C)[C@H]1CC=C1[C@@H]2CC[C@@]2(C)[C@H]([C@H](CCC=C(C)C)C(=O)O)CC[C@]12C`: the IC50 in assay [1] is > 195 µM. The inhibition in assay [2] amounted to 26%.
Take `Oc1cc(O)c2c(c1)O[C@@]1(c3ccc(O)c(O)c3)Oc3cc(O)c4c(c3[C@@H]2[C@H]1O)O[C@H](c1ccc(O)c(O)c1)[C@H](O)C4` [PROANTHOCYANIDIN A2]: the IC50 in assay [1] is > 173 µM. The inhibition in assay [2] was -2%.
`CC(C)=CCC[C@H](C(=O)O)[C@@H]1CC[C@]2(C)C3=CC[C@@H]4[C@](C)(CCC(=O)[C@]4(C)CO)[C@H]3CC[C@@]12C` [XANTHOCERASIC ACID]: the IC50 in assay [1] was > 212 µM. In assay [2], the inhibition was 14%.
As to `Oc1cc(O)c2c(c1)O[C@@]1(c3cc(O)c(O)c(O)c3)Oc3cc(O)c4c(c3[C@@H]2[C@H]1O)O[C@H](c1ccc(O)c(O)c1)[C@H](O)C4`, inhibition in assay [1] was half-maximal at 118 µM (IC50). Besides, the inhibition in assay [2] amounted to 89%.
Take `C=C(CC[C@@H](C)[C@H]1CC[C@@]2(C)[C@@H]3CC[C@H]4C(C)(C)[C@@H](O)CC[C@@]45C[C@@]35CC[C@]12C)C(C)C`: the IC50 in assay [1] was > 227 µM. Further, the inhibition in assay [2] came out at 19%.
The molecule `CC1(C)CC[C@]2(C(=O)O)CC[C@]3(C)C(=CC[C@@H]4[C@@]5(C)CC[C@H](O)C(C)(C)[C@@H]5CC[C@]43C)[C@@H]2C1` [OLEANOLIC_ACID] had an IC50 in assay [1] of 21.9 µM. Moreover, in assay [2], the inhibition stood at 96%.
On to `CC(C)=CCC[C@H](C(=O)O)[C@@H]1CC[C@]2(C)C3=CC[C@H]4C(C)(C)C(=O)CC[C@]4(C)[C@H]3CC[C@@]12C`, for which the IC50 in assay [1] was 44 µM. Moreover, the inhibition in assay [2] was 90%.
For `CC(C)=CCC[C@H](C(=O)O)[C@@H]1CC[C@]2(C)C3=CC[C@@H]4[C@](C)(CC[C@@H](O)[C@]4(C)CO)[C@H]3CC[C@@]12C`, the IC50 in assay [1] is > 212 µM. Further, the inhibition in assay [2] came to 26%.
The matching figures for `CC(C)=CCC[C@H](C(=O)O)[C@@H]1CC[C@]2(C)C3=CC[C@@H]4[C@](C)(CC[C@H](O)[C@]4(C)CO)[C@H]3CC[C@@]12C`: 212 µM and 53%.
In assay [1], `CC(C)=CCC[C@H](C(=O)O)[C@@H]1CC[C@]2(C)C3=CC[C@H]4C(C)(C)[C@@H](O)CC[C@]4(C)[C@H]3CC[C@@]12C` showed an IC50 of 219 µM. For the same molecule, the inhibition in assay [2] turned out to be 50%.
In assay [1], `CC(=O)N[C@H](C(=O)N[C@H](C(=O)N[C@@H](CC(C)C)[C@@H](O)CC(=O)N[C@@H](C)C(=O)N[C@@H](CC(C)C)[C@@H](O)CC(=O)O)C(C)C)C(C)C` [ACETYLPEPSTATIN] gave an IC50 of 0.233 µM. For the same molecule, the inhibition in assay [2] came out at 100%.
